Assay results gathered from unrelated publications.
Protocols differ between the studies behind these lines.

Cc1cc(=O)oc2ccc(-c3cc(-c4ccc(Br)cc4)nc(N)n3)c(O)c12  IC50 (KB; cell growth or viability, MTT; 72 h): > 128 µg/mL
O=C1CCCCC1C1C2C=CC=CC1C(CCN1C(=O)c3ccccc3C1=O)=C2 (stereo not drawn)  IC50 (U-937; cell growth or viability, flow cytometry): 27 nM
Cc1oc2cc(OC(=O)c3ccco3)ccc2c(=O)c1-c1ccccc1  IC50 (human Neutrophil; cell migration, inhibitor): 880 nM
Oc1ccc(Nc2nc(-c3ccc(Cl)cc3)cs2)cc1  IC50 (UACC-903; cell growth or viability, MTS; 24 h): > 100000 nM
COc1ccc(-c2cc(-c3ccc4oc(=O)cc(C)c4c3O)nc(N)n2)cc1  IC50 (KB; cell growth or viability, MTT; 72 h): > 128 µg/mL
COc1ccccc1-c1c(C)oc2cc(OC(=O)c3cccs3)ccc2c1=O  IC50 (human Neutrophil; cell migration, inhibitor): 320 nM
Cc1cc(=O)oc2ccc(-c3cc(-c4ccc(Cl)cc4)nc(N)n3)c(O)c12  IC50 (KB; cell growth or viability, MTT; 72 h): 25.6 µg/mL
COc1cccc2c1C(=O)c1c(O)c3c(c(O)c1C2=O)C[C@@](O)(C(=O)CO)C[C@@H]3O[C@H]1C[C@H](N)[C@H](O)[C@H](C)O1  IC50 (KB; cell growth or viability, neutral red; 48 h): 0.93 µg/mL
CC(C)C[C@H](NC(=O)[C@H](Cc1ccccc1)NC(=O)c1cnccn1)B(O)O  IC50 (EFO-27; cell growth or viability, ATP luminescence): 21 nM
O=C1CCCCC1C1C2C=CC=CC1C(C1CC1)=C2 (stereo not drawn)  IC50 (U-937; cell growth or viability, flow cytometry): 41 nM
Nc1ncc(-c2cnn(C3CCNCC3)c2)cc1-c1nnc(CC2CC2)o1  IC50 (U-937; cell growth or viability, trypan blue; 72 h): 380 nM
CC(C)(C)SCCCC1=CC2C=CC=CC1C2C1CCCCC1=O (stereo not drawn)  IC50 (U-937; cell growth or viability, flow cytometry): 61 nM
COc1ccc(C=CC(=O)c2cccc([N+](=O)[O-])c2)cc1OC  IC50 (J774; cell growth or viability, MTT; 24 h): 25 µg/mL
O=C(N/N=C/c1c(O)ccc2ccccc12)c1cc(-c2ccc3ccccc3c2)n[nH]1  IC50 (UACC-903; cell growth or viability, MTS; 24 h): 19500 nM
COc1cc(-c2ncn(/C=C\C(=O)OC(C)C)n2)cc(C(F)(F)F)c1  IC50 (ML-2; cell growth or viability; 72 h): 99 nM
COc1ccccc1-c1c(C(F)(F)F)oc2cc(OC(=O)C(C)C)ccc2c1=O  IC50 (human Neutrophil; cell migration, inhibitor): 200 nM
COc1ccc(C=CC(=O)c2ccc(F)cc2)cc1OC  IC50 (J774; cell growth or viability, MTT; 24 h): 100 µg/mL
O=C(Oc1ccc2c(=O)c(-c3ccccc3Cl)c(C(F)(F)F)oc2c1)c1cccs1  IC50 (human Neutrophil; cell migration, inhibitor): 80 nM
COc1cc(OC)c(/C=C/S(=O)(=O)Nc2ccc(OC)c(N)c2)c(OC)c1  IC50 (RF48; cell growth or viability, trypan blue; 96 h): 4 nM
COc1cc(Nc2nccc(-c3cnn4nc(OC)ccc34)n2)cc(C(F)(F)F)c1  IC50 (NCI-H1703; cell growth or viability, ATP luminescence): 220 nM
O=C1CCCCC1C1C2C=CC=CC1C(CCCCOC1CCCCO1)=C2 (stereo not drawn)  IC50 (U-937; cell growth or viability, flow cytometry): 143 nM
Cc1ccc(-c2cc(-c3ccc4oc(=O)cc(C)c4c3O)nc(N)n2)cc1  IC50 (KB; cell growth or viability, MTT; 72 h): > 128 µg/mL
COC(=O)CCC1=CC2C=CC=CC1C2C1CCCCC1=O (stereo not drawn)  IC50 (U-937; cell growth or viability, flow cytometry): 171 nM
Cc1oc2cc(OC(=O)c3ccco3)ccc2c(=O)c1-c1nc2ccccc2n1C  IC50 (human Neutrophil; cell migration, inhibitor): 410 nM
Oc1ccc(/C=C/c2cc(O)cc(O)c2)cc1  IC50 (J774; cell growth or viability, resazurin; 48 h): 162000 nM
CCOC(=O)Oc1ccc2c(=O)c(-c3ccccc3OC)c(C(F)(F)F)oc2c1  IC50 (human Neutrophil; cell migration, inhibitor): 1000 nM
CCc1c2c(nc3ccc(O)cc13)-c1cc3c(c(=O)n1C2)COC(=O)[C@]3(O)CC  IC50 (HCCLM3; cell growth or viability, MTT; 72 h): 3080 nM
